Measured values reported in ChEMBL document CHEMBL2439973, “Discovery of VU0409106: A negative allosteric modulator of mGlu5 with activity in a mouse model of anxiety” (Bioorg Med Chem Lett, 2013).
Calls of active or inactive are those of the source. The calls are words filed in the database; no cut-off is given here.

How the values were obtained:
[1] = tested on: Plasma; experiment: Tmax in CD-1 mouse plasma at 10 mg/kg, ip by LC-MS/MS analysis; assay type: ADME, organism-based; parameters: dose 10 mg/kg, route intraperitoneal; conditions: in vivo
[2] = biological target: Muscarinic acetylcholine receptor M3 (Homo sapiens) (UniProt P20309); experiment: Displacement of [3H]-N-Methylscopolamine from human recombinant muscarinic M3 receptor expressed in CHO-K1 cells at 10 uM relative to control; assay type: cell-based
In short: (§1)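 Tested once at 10 μM in a commercial radioligand binding panel of 68 GPCRs, ion channels, kinases and transporters. Activity is given as displacement of each radioligand relative to control.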

[3] = biological target: Adenosine receptor A1 (Homo sapiens) (UniProt P30542); experiment: Displacement of [3H]-DPCPX from human recombinant adenosine A1 receptor expressed in CHO cells at 10 uM relative to control; assay type: cell-based; in short: as §1
[4] = biological target: Gamma-aminobutyric acid type B receptor subunit 1 (Homo sapiens) (UniProt Q9UBS5); experiment: Displacement of [3H]-CGP-54626 from human recombinant GABAB1A receptor expressed in CHO cells at 10 uM relative to control; assay type: cell-based; in short: as §1
[5] = biological target: D(3) dopamine receptor (Homo sapiens) (UniProt P35462); experiment: Displacement of [3H]-Spiperone from human recombinant dopamine D3 receptor expressed in CHO cells at 10 uM relative to control; assay type: cell-based
[6] = organism: Rattus norvegicus; experiment: Displacement of [3H]-Batrachotoxin from sodium channel site 2 in rat brain at 10 uM relative to control; assay type: tissue-based; in short: as §1
[7] = organism: Rattus norvegicus; experiment: Displacement of [35S]-ATP-alpha-S from purinergic P2Y receptor in rat brain at 10 uM relative to control; assay type: tissue-based; in short: as §1
[8] = biological target: Cannabinoid receptor 1 (Homo sapiens) (UniProt P21554); experiment: Displacement of [3H]-SR141716A from human recombinant CB1 receptor expressed in rat Chem-1 cells at 10 uM relative to control; assay type: cell-based
[9] = biological target: B1 bradykinin receptor (Homo sapiens) (UniProt P46663); experiment: Displacement of [3H]-(Des-Arg10)-Kallidin from bradykinin B1 receptor in human IMR90 cells at 10 uM relative to control; assay type: cell-based; conditions: IMR-90; in short: as §1
[10] = biological target: Adenosine receptor A2a (Homo sapiens) (UniProt P29274); experiment: Displacement of [3H]-CGS-21680 from human recombinant adenosine A2A receptor expressed in HEK293 cells at 10 uM relative to control; assay type: cell-based; in short: as §1
[11] = biological target: Sigma non-opioid intracellular receptor 1 (Homo sapiens) (UniProt Q99720); experiment: Displacement of [3H]-Haloperidol from sigma1 receptor in human Jurkat cells at 10 uM relative to control; assay type: cell-based; in short: as §1
[12] = tested on: CHO-K1; experiment: Displacement of [3H]-Spiperone from human recombinant dopamine D4.2 receptor expressed in CHO-K1 cells at 10 uM relative to control; assay type: cell-based
[13] = tested on: Brain; experiment: AUC in CD-1 mouse brain at 10 mg/kg, ip by LC-MS/MS analysis; assay type: ADME, organism-based; parameters: dose 10 mg/kg, route intraperitoneal; conditions: in vivo
[14] = biological target: Cysteinyl leukotriene receptor 1 (Homo sapiens) (UniProt Q9Y271); experiment: Displacement of [3H]-LTD4 from human recombinant leukotriene cysteinyl CysLT1 receptor expressed in CHO-K1 cells at 10 uM relative to control; assay type: cell-based; in short: as §1
[15] = biological target: Neuropeptide Y receptor type 1 (Homo sapiens) (UniProt P25929); experiment: Displacement of [125I]-Peptide YY from neuropeptide Y Y1 receptor in human SK-N-MC cells at 10 uM relative to control; assay type: cell-based; in short: as §1
[16] = tested on: Mus musculus; experiment: Anxiolytic activity in Harlan CD-1 mouse assessed as inhibition of marble burying behavior at >= 3 mg/kg, ip; assay type: functional, organism-based; parameters: dose 3 mg/kg
In short: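 Marble burying in mice with deep bedding; compound given IP at a range of doses with 15 min pretreatment, n = 8 per dose; marbles buried counted, brain samples collected right after testing for exposure; comparison to vehicle by Dunnett's test.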

[17] = organism: Mesocricetus auratus; experiment: Displacement of [3H]-Glyburide from ATP-sensitive potassium channel in hamster pancreatic HIT-T15 beta cells at 10 uM relative to control; in short: as §1
[18] = biological target: Androgen receptor (Homo sapiens) (UniProt P10275); experiment: Displacement of [3H]-Methyltrienolone from androgen receptor in human LNCAP cells at 10 uM relative to control; assay type: cell-based; in short: as §1
[19] = biological target: 5-hydroxytryptamine receptor 3A (Homo sapiens) (UniProt P46098); experiment: Displacement of [3H]-GR-65630 from human recombinant 5-HT3 receptor expressed in HEK293 cells at 10 uM relative to control; assay type: cell-based; in short: as §1
[20] = biological target: Acetylcholine receptor subunit alpha (Homo sapiens) (UniProt P02708); experiment: Displacement of [125I]-alpha-Bungarotoxin from nicotinic acetylcholine alpha1 receptor bungarotoxin binding site in human RD cells at 10 uM relative to control; assay type: cell-based; in short: as §1
[21] = biological target: Histamine H1 receptor (Homo sapiens) (UniProt P35367); experiment: Displacement of [3H]-Pyrilamine from human recombinant histamine H1 receptor expressed in CHO-K1 cells at 10 uM relative to control; assay type: cell-based
[22] = tested on: Plasma; experiment: Cmax in CD-1 mouse plasma at 10 mg/kg, ip by LC-MS/MS analysis; assay type: ADME, organism-based; parameters: dose 10 mg/kg, route intraperitoneal; conditions: in vivo
[23] = organism: Rattus norvegicus; experiment: Displacement of [3H]-Idazoxan from central-type imidazoline I2 receptor in rat cerebral cortex at 10 uM relative to control; assay type: tissue-based; in short: as §1
[24] = organism: Rattus norvegicus; experiment: Displacement of [125I]-Omega-Conotoxin GVIA from N-type calcium channel in rat frontal brain at 10 uM relative to control; in short: as §1
[25] = biological target: Muscarinic acetylcholine receptor M1 (Homo sapiens) (UniProt P11229); experiment: Displacement of [3H]-N-Methylscopolamine from human recombinant muscarinic M1 receptor expressed in CHO-K1 cells at 10 uM relative to control; assay type: cell-based; in short: as §1
[26] = biological target: Substance-P receptor (Homo sapiens) (UniProt P25103); experiment: Displacement of [3H]-Substance P from human recombinant tachykinin NK1 receptor expressed in CHO cells at 10 uM relative to control; assay type: cell-based
[27] = biological target: Metabotropic glutamate receptor 2 (Rattus norvegicus) (UniProt P31421); experiment: Allosteric modulation of rat mGlu2 receptor expressed in HEK293 cells coexpressing G protein-activated inward rectifier potassium channel assessed as effect on glutamate-induced thallium flux at 10 uM; assay type: cell-based
[28] = organism: Rattus norvegicus; experiment: Displacement of [3H]-Nitrendipine from L-type calcium channel dihydropyridine binding site in rat cerebral cortex at 10 uM relative to control; assay type: tissue-based; in short: as §1
[29] = organism: Rattus norvegicus; experiment: Displacement of [125I]-Triiodothyronine from thyroid hormone receptor in rat liver at 10 uM relative to control; in short: as §1
[30] = biological target: Histamine H2 receptor (Homo sapiens) (UniProt P25021); experiment: Displacement of [125I]-Aminopotentidine from human recombinant histamine H2 receptor expressed in CHO-K1 cells at 10 uM relative to control; assay type: cell-based; in short: as §1
[31] = biological target: 5-hydroxytryptamine receptor 1A (Homo sapiens) (UniProt P08908); experiment: Displacement of [3H]-8-OH-DPAT from human recombinant 5-HT1A receptor expressed in CHO-K1 cells at 10 uM relative to control; assay type: cell-based; in short: as §1
[32] = organism: Rattus norvegicus; experiment: Displacement of [3H]-GABA from GABA transporter in rat cerebral cortex at 10 uM relative to control; assay type: tissue-based; in short: as §1
[33] = biological target: Adenosine receptor A3 (Homo sapiens) (UniProt P0DMS8); experiment: Displacement of [125I]-AB-MECA from human recombinant adenosine A3 receptor expressed in CHO-K1 cells at 10 uM relative to control; assay type: cell-based; in short: as §1
[34] = biological target: Sodium-dependent dopamine transporter (Homo sapiens) (UniProt Q01959); experiment: Displacement of [125I]-RTI-55 from human recombinant DAT expressed in CHO-K1 cells at 10 uM relative to control; assay type: cell-based; in short: as §1
Sodium-dependent dopamine transporter (Homo sapiens), sequence (Q01959 whole entry): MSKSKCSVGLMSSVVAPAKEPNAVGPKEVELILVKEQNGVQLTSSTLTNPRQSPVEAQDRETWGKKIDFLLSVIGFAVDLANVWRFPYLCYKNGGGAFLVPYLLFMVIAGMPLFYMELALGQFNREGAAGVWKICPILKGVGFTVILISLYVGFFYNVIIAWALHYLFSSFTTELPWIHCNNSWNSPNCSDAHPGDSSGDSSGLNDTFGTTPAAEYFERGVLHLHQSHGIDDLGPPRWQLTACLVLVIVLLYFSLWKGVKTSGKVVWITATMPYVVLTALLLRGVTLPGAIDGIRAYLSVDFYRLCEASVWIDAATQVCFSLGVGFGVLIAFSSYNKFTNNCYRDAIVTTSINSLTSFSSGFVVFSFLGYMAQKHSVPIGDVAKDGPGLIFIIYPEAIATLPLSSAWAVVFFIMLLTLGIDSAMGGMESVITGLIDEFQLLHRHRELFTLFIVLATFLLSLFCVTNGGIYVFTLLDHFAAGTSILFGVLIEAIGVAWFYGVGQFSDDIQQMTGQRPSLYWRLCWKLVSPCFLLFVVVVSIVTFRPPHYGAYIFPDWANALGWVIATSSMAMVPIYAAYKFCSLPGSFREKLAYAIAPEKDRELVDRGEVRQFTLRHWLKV

5-hydroxytryptamine receptor 1A (Homo sapiens), sequence (P08908 whole entry): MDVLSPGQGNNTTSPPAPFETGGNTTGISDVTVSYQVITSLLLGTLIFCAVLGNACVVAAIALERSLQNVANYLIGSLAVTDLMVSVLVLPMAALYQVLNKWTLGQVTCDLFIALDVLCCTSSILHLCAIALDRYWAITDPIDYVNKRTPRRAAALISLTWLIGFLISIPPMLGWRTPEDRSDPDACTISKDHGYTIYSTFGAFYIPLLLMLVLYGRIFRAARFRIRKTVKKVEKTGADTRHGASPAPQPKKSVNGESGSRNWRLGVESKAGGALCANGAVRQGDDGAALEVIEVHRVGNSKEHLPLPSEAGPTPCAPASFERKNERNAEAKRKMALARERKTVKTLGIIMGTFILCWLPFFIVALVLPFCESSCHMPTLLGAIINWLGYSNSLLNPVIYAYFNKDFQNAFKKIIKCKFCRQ
Muscarinic acetylcholine receptor M3 (Homo sapiens), sequence (P20309 whole entry, looked up): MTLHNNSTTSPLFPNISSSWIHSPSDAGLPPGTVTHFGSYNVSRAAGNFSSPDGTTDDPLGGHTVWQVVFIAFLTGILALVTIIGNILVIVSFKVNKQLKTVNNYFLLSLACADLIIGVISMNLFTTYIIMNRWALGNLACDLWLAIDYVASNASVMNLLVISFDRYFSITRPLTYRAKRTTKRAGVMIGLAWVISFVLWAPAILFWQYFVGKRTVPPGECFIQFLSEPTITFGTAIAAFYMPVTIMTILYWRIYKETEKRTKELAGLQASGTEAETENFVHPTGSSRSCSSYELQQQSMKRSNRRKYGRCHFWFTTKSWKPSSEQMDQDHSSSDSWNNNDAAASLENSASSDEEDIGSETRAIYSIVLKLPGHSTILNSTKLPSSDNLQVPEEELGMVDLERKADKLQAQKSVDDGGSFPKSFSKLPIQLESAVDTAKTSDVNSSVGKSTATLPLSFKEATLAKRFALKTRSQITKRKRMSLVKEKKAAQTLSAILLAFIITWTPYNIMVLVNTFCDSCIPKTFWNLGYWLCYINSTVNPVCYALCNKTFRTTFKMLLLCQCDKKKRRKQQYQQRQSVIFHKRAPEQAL
Muscarinic acetylcholine receptor M1 (Homo sapiens), sequence (P11229 whole entry): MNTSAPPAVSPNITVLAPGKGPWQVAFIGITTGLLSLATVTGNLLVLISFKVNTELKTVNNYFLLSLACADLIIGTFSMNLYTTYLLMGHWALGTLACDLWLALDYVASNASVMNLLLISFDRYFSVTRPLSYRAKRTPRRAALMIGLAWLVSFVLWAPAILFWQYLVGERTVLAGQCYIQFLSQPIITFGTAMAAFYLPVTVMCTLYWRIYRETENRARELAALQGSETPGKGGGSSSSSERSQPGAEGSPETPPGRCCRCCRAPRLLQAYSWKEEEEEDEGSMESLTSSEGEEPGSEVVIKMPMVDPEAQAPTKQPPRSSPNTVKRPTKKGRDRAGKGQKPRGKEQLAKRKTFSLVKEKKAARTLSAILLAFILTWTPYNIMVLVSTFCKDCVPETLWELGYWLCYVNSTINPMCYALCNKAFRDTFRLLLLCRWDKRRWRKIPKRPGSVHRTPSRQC
Acetylcholine receptor subunit alpha (Homo sapiens), sequence (P02708 whole entry): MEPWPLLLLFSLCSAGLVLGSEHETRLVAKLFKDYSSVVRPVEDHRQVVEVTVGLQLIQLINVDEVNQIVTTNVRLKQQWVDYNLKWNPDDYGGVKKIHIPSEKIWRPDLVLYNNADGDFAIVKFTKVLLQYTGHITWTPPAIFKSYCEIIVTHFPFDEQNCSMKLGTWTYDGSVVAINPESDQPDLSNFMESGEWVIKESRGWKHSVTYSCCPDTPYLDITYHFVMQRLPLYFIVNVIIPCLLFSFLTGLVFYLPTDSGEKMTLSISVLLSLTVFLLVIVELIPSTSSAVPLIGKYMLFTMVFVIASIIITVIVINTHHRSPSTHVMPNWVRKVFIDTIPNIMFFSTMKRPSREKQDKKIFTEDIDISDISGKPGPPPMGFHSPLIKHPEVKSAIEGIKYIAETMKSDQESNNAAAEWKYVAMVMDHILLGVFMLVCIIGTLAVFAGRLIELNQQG
Metabotropic glutamate receptor 2 (Rattus norvegicus), sequence (P31421 19-872 limits assumed): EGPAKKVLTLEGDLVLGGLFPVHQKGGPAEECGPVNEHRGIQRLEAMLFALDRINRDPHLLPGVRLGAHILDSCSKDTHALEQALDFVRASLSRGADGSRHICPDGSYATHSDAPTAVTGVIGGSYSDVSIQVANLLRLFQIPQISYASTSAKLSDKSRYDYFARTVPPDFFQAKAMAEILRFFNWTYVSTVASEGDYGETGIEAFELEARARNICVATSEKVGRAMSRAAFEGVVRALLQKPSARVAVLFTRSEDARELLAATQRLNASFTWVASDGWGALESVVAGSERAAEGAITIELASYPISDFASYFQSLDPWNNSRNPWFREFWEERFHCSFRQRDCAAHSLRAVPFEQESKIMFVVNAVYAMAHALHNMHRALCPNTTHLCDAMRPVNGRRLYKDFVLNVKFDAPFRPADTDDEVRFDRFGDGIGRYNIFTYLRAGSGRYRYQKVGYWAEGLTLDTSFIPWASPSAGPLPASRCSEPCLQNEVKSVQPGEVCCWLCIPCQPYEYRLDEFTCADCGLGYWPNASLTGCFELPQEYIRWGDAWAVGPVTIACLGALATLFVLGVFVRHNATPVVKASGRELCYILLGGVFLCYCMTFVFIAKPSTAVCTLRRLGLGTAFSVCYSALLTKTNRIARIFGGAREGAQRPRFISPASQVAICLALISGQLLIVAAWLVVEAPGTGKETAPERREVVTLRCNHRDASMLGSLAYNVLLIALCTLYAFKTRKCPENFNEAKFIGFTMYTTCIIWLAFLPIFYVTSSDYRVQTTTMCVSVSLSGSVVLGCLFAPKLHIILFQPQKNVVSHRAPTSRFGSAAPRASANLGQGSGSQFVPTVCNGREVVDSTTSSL
5-hydroxytryptamine receptor 3A (Homo sapiens), sequence (P46098 whole entry): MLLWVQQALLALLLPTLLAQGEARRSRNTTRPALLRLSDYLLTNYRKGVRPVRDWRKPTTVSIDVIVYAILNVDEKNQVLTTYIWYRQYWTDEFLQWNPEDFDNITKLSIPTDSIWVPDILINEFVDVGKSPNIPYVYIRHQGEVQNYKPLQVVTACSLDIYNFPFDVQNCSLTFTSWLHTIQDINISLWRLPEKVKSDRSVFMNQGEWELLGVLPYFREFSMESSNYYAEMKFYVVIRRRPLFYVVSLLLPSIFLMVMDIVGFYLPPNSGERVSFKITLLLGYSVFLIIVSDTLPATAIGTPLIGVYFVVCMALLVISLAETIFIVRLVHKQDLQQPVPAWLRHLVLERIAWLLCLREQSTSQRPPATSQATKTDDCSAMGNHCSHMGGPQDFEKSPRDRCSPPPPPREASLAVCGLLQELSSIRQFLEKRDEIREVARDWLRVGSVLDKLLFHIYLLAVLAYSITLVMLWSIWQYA
Histamine H2 receptor (Homo sapiens), sequence (P25021 whole entry): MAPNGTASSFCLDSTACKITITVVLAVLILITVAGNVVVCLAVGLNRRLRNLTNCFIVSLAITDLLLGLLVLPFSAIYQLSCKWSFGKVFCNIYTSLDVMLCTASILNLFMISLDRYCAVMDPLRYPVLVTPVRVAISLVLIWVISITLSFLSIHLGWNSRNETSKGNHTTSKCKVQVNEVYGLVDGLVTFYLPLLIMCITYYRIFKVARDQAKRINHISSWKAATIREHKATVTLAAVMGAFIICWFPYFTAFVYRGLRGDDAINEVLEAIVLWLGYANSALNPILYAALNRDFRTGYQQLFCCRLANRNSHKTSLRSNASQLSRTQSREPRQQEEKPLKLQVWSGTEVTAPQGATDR
D(3) dopamine receptor (Homo sapiens), sequence (P35462 whole entry): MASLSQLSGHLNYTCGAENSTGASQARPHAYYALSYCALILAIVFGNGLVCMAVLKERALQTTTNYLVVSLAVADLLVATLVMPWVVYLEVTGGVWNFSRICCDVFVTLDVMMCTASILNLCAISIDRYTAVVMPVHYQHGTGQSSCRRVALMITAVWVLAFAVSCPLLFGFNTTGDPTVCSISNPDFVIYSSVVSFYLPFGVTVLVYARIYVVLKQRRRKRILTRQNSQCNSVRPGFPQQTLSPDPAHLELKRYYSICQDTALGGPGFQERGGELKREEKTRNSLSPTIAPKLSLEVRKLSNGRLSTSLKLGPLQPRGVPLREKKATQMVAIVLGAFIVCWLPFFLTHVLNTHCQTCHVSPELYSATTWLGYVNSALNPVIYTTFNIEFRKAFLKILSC
Sigma non-opioid intracellular receptor 1 (Homo sapiens), sequence (Q99720 whole entry): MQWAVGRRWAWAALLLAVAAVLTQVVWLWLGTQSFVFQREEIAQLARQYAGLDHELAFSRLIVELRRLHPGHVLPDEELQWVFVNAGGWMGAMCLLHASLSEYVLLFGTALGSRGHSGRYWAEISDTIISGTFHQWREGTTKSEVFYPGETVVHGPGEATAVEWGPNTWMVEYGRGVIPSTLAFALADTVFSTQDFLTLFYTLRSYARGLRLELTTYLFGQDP

## Cc1csc(NC(=O)c2cc(F)cc(Oc3cncnc3)c2)n1
[1]
  Tmax: 15 min
[2]
  inhibition: > 35%
[3]
  inhibition: > 35%
[4]
  inhibition: > 35%
[5]
  inhibition: > 35%
[6]
  inhibition: > 35%
[7]
  inhibition: > 35%
[8]
  inhibition: > 35%
[9]
  inhibition: > 35%
[10]
  inhibition: > 35%
[11]
  inhibition: > 35%
[12]
  inhibition: > 35%
[13]
  AUC: 696 ng·h/g
[14]
  inhibition: > 35%
[15]
  inhibition: > 35%
[16]
  inhibition: Active
[17]
  inhibition: > 35%
[18]
  inhibition: > 35%
[19]
  inhibition: > 35%
[20]
  inhibition: > 35%
[21]
  inhibition: > 35%
[22]
  Cmax: 1450 ng/mL
[23]
  inhibition: > 35%
[24]
  inhibition: > 35%
[25]
  inhibition: > 35%
[26]
  inhibition: > 35%
[27]
  Activity: inactive
[28]
  inhibition: > 35%
[29]
  inhibition: > 35%
[30]
  inhibition: > 35%
[31]
  inhibition: > 35%
[32]
  inhibition: > 35%
[33]
  inhibition: > 35%
[34]
  inhibition: > 35%
